The list is not random: actives were taken first. Their share in the collection is about 0.99%.
MT1-MMP act inh = MT1-MMP (human) activation inhibition; HT1080 RFP-PRO-GFP cells, GFP/RFP ratio fluorescence, overnight; percent of plate control window, DMSO zero; P50281; GFP/RFP ratio change, % at 20 µM; 0.061% of 360,000 active;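 active = GFP/RFP ratio change of at least 30% with cell ATP level not reduced by more than half and red fluorescence within 50% of control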
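Read-out: GFP/RFP fluorescence ratio; Test system: RFP-PRO-GFP reporter HT1080 cells; Compound dosing: single-point 20 µM compound, 1% DMSO; Times: overnight compound exposure at 37 °C.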
NOD2 RIPK2 PPI = NOD2-RIPK2 protein interaction inhibition; O43353; CHO BLA complementation NOD2-RIPK2, CCF4 ratio; inhibition, % at 4.98 µM; 0.38% of 360,000 active; in the data active = inhibition above about 21%
TLR9-MyD88 inh = inhibitors of human TLR9-MyD88 binding | inhibition, % at 4.98 µM | Q9NR96+Q99836 | 0.21% of 340,000 active | CHO BLA complementation TLR9-MyD88, CCF4 FRET ratio;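 active = inhibition above the mean over all tested compounds plus 3 SD, cut at about 21% in these data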
SKN-1 block = blocks SKN-1 activity in C. elegans; C. elegans VP596 Pgst-4::GFP/RFP ratio, acrylamide-induced, 24 h; inhibition, % at 21.8 µM; 0.49% of 360,000 active; AID 624304;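 active = interference check ratio from 0.5 to 1.5 plus GFP to RFP signal ratio inhibition reaching or exceeding a fixed threshold, cut at about 30% in these data, passing the limit was not always enough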
TLR4-MyD88 BLA = TLR4-MyD88 interaction inhibition in cells; HeLa CL3-4 TLR4/MyD88 BLA complementation, FRET ratio; inhibition, % at 8.4 µM; 0.18% of 200,000 active; O00206+Q99836; in the data active = inhibition above about 25%
NOD2-RIPK2 conf = NOD2-RIPK2 interaction inhibition confirmed; shares compounds with NOD2 RIPK2 PPI; CHO cells, NOD2-RIPK2 BLA complementation, CCF4 FRET; inhibition, % at 4.98 µM; 70% of 1,200 active; AID 624370;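 active = mean inhibition across replicates above a set limit taken from the earlier primary screen, cut at about 21% in these data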
NOD2 BLA counter = counter-screen for NOD2-RIPK2 interaction inhibitors: BLA reporter; shares compounds with NOD2 RIPK2 PPI; CHO BLA reporter, CCF4 FRET ratio, counterscreen; inhibition, % at 4.98 µM; 57% of 1,200 active; AID 624371;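 active = mean inhibition above the low-control mean inhibition plus three low-control SD, cut at about 11% in these data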
Hits are given with their value; . = inactive; / = no result given.

SMILES	MT1-MMP act inh	NOD2 RIPK2 PPI	TLR9-MyD88 inh	SKN-1 block	TLR4-MyD88 BLA	NOD2-RIPK2 conf	NOD2 BLA counter
CCOC(=O)c1[nH]c(C)c(C(=O)OCC)c1C	.	.	.	.	.	/	/
CCOC(=O)CNc1c(-c2ccc(Cl)cc2)nc2cnccn12	.	28	.	.	.	25	24
CC(=O)c1cccc(NC(=O)C(C)OC(=O)c2cccc(-n3cnnn3)c2)c1 (stereo not drawn)	.	.	.	.	/	/	/
CC(C)N1C(=O)S/C(=C/c2ccc3c(c2)n(C)c(=O)n3C)C1=O	.	.	.	.	.	/	/
Nc1cc2c(cc1Cl)-c1ccc([N+](=O)[O-])cc1C2=NO	.	22	.	.	/	.	26
CCCCCNC(=O)C(c1ccnc2ccccc12)n1c(=O)c(-c2ccccc2)nc2ccccc21 (stereo not drawn)	.	.	/	.	/	/	/
Cc1ccc(/C(C#N)=C\c2ccc(N3CCOCC3)o2)cc1	.	42	.	.	.	32	27
CCOC(=O)c1ccc(NC(=O)c2nc[nH]c2C(=O)N[C@@H](C)C(=O)OC(C)(C)C)cc1	.	.	.	.	/	/	/
C[C@H](CO)N1C[C@H](C)[C@@H](CN(C)S(=O)(=O)c2cccs2)Oc2c(NC(=O)NC3CCCCC3)cccc2C1=O	.	.	.	.	/	/	/
COc1ccc(N2CCN(S(=O)(=O)c3cc4c(cc3C)NC(=O)CO4)CC2)cc1	.	.	.	.	/	/	/
O=[N+]([O-])c1ccc2c(c1)/C(=N\O)c1ccccc1-2	.	.	.	.	/	/	/
C=C1CC(Cn2cc(Br)c(=O)[nH]c2=O)(c2ccc(-c3ccccc3)cc2)OC1=O (stereo not drawn)	.	79	.	.	/	71	.
CCN(CC)c1ccc(C(=O)OCC(=O)Nc2ccc3[nH]c(=O)[nH]c3c2)cc1	.	.	.	.	.	/	/
CCc1nc2ccc(C(=O)NCCC(C)C)cn2c1N(C)Cc1nccs1	.	.	/	.	/	/	/
O=[N+]([O-])c1cc(S(=O)(=O)Oc2ccccc2)ccc1Cl	.	58	.	.	/	.	.
Cc1[nH]c2ccccc2c1C1=CC(=O)C=CC1=O	.	45	.	.	/	62	13
CC(=O)Nc1ccc(S(=O)(=O)Nc2nc3ccccc3nc2Nc2ccc3ccccc3c2)cc1	.	22	.	.	.	.	.
O=C1C=CC(=O)N1c1cccc(-c2ccccc2)c1	.	36	.	.	/	90	29
Clc1ccc(-c2cn3cccnc3n2)cc1	.	.	.	.	.	/	/
O=C(NC1=C(Nc2ccc(Cl)cc2)C(=O)c2ccccc2C1=O)c1ccccc1	.	.	.	.	.	/	/
O=C(Nc1ccc2c(c1)OCCO2)C(C1CC1)n1c(=O)c(-c2cc3ccccc3[nH]2)nc2ccccc21 (stereo not drawn)	.	45	/	.	/	38	61
COc1ccccc1-c1ccc(/C=C2\C=CC(=O)O2)o1	.	48	/	.	/	45	49
CC(=O)Nc1cccc(S(C)(=O)=O)c1	.	21.3	.	.	.	.	.
COc1ccc(OC)c(CC(=O)N2CCc3cc(OC)c(OC)cc3C2)c1	.	.	.	.	/	/	/
CCN1C(=O)c2cccc3c(S(=O)(=O)N4CCC(C)CC4)ccc1c23	.	23	.	.	/	22	25
SMILES	MT1-MMP act inh	NOD2 RIPK2 PPI	TLR9-MyD88 inh	SKN-1 block	TLR4-MyD88 BLA	NOD2-RIPK2 conf	NOD2 BLA counter
O=C(c1cccc(S(=O)(=O)N2CCCc3ccccc32)c1)N1CCN(c2ccccc2)CC1	.	.	.	.	/	/	/
CC1CC(C)C(=NNC(N)=O)C(C(O)CC2CCC(=O)NC2=O)C1 (stereo not drawn)	.	25	.	.	/	.	.
C=C(CN(C)C)C(=O)c1ccc(OC2OC(COC(C)=O)C(OC(C)=O)C(OC(C)=O)C2OC(C)=O)cc1 (stereo not drawn)	.	27	.	.	/	74	24
CCCCNC(=S)Nc1ccc(-c2nc3ccc(C)cc3s2)cc1	.	23	.	.	.	.	.
COc1ccc(N2C(=O)CC(Sc3nnnn3-c3ccc(F)cc3)C2=O)cc1 (stereo not drawn)	.	41	.	.	.	44	12
Cc1ccc(S(=O)(=O)NCC(=O)Nc2cccnc2)cc1C	.	.	.	.	/	/	/
O=C(Nc1ccc2ccccc2c1)C(C1CC1)n1c(=O)c(-c2cc3ccccc3[nH]2)nc2ccccc21 (stereo not drawn)	.	45	/	.	/	41	66
Cc1ccc2c(c1)C(=O)C(=O)N2CC1COc2ccccc2O1 (stereo not drawn)	/	24	.	.	/	.	.
COc1ccc(Cc2nc3ccc(C(=O)NC(C)Cc4ncccc4C)cc3o2)cc1OC (stereo not drawn)	.	.	.	.	/	/	/
CCCCCNC(=O)C(c1ccc(-c2ccccc2)cc1)n1c(=O)c(-c2cc3ccccc3[nH]2)nc2ccccc21 (stereo not drawn)	.	25	/	.	/	37	64
COc1ccc2oc(=O)c(-c3nnc(NCc4ccco4)s3)cc2c1	.	21	.	.	.	49	49
CCOc1ccccc1C(=O)Oc1cc(C)[nH]c(=O)c1[N+](=O)[O-]	.	97	.	.	/	.	.
COCC(=O)Nc1nc2n(n1)C(c1ccccc1)CC(c1ccc(OC)cc1)N2 (stereo not drawn)	.	28	.	.	.	26	26
O=C1NC(C2CC3C=CC2C3)Nc2ccccc21 (stereo not drawn)	.	.	.	.	/	/	/
CCOC(=O)C[n+]1ccc2c([nH]c3ccccc32)c1C	.	38	.	.	/	.	.
COc1cc(/C=C2/C(=N)N3C(=NC2=O)SN=C3S(C)(=O)=O)ccc1OS(=O)(=O)c1ccc(C)cc1	.	23	.	.	/	.	.
COc1ccc(Cl)cc1Cn1c(C)c(C(=O)NCc2ccc3c(c2)OCCO3)sc1=O	.	.	/	.	/	/	/
COc1cccc(-c2cccc(NC(=O)C3CCN(C4CCOCC4)CC3)c2)c1	.	.	.	.	/	/	/

High-throughput results as filed in PubChem BioAssay.
